From ChEMBL document CHEMBL1126800, “Preparation of substituted N-phenyl-4-aryl-2-pyrimidinamines as mediator release inhibitors” (J Med Chem, 1993)
pIC50: −log10 of the molar value.

species on record: Homo sapiens; test: In vitro inhibition of histamine release from human basophils; format: functional, organism-based; details: Homo sapiens
Procedure, shortened: (§1)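 Human basophils separated from leukocytes were incubated with test compound, then challenged with anti-IgE or antigen (Lichtenstein method). Histamine release was measured against controls and blanks. IC50 is the concentration lowering histamine release by 50%.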

pIC50 | Structure (SMILES)
5.55 | Nc1ccc(Nc2nccc(-c3cccnc3)n2)cc1
6.15 | Cc1cc(C)cc(Nc2nccc(-c3ccco3)n2)c1
5.82 | COc1cccc(Nc2nccc(-c3ccc(C)o3)n2)c1
6.05 | CC(=O)N(C)c1ccc(Nc2nccc(-c3cccnc3)n2)cc1
6.15 | Cc1cccc(Nc2nccc(-c3ccccn3)n2)c1
5.31 | Cc1cc(-c2ccnc(Nc3ccc(N(C)C)cc3)n2)c(C)o1
5.39 | CC(=O)c1cccc(Nc2nccc(-c3cccnc3)n2)c1
5.85 | Cc1cccc(Nc2nccc(-c3ccc(C)s3)n2)c1
6.05 | c1ccc(Nc2nccc(-c3cccnc3)n2)cc1
7.00 | c1cc(Nc2nccc(-c3cccnc3)n2)cc(OCCn2ccnc2)c1
5.55 | COc1cccc(Nc2nccc(-c3cc4ccccc4o3)n2)c1
5.23 | Cc1cc(-c2ccco2)nc(Nc2ccc(N(C)C)cc2)n1
5.72 | CCc1ccc(Nc2nccc(-c3cnccn3)n2)cc1
5.96 | CCc1cccc(Nc2nccc(-c3ccsc3)n2)c1
5.82 | CC(=O)Nc1ccc(Nc2nccc(-c3ccccn3)n2)cc1
< 4.62 | COc1cccc(Nc2nc(C)cc(-c3ccncc3)n2)c1
5.46 | CC1CCN(c2cccc(Nc3nccc(-c4cccs4)n3)c2)CC1
< 5.22 | CCN(CC)CCOc1ccccc1Nc1nccc(-c2cccnc2)n1
5.68 | CN(C)c1ccc(Nc2nccc(-c3ccsc3)n2)cc1

pIC50 | Structure (SMILES)
< 4.62 | COc1cccc(Nc2nccc(-c3sccc3C)n2)c1
5.37 | c1csc(-c2ccnc(Nc3ccc(-n4ccnc4)cc3)n2)c1
5.92 | CCN(CC)CCOc1cccc(Nc2nccc(-c3ccccn3)n2)c1
< 4.62 | Cc1cc(-c2ccncc2)nc(Nc2cccc(N(C)C)c2)n1
6.70 | CCN(CC)CCOc1ccc(Nc2nccc(-c3ccncc3)n2)cc1
4.61 | Cc1cc(-c2ccc(C)s2)nc(Nc2ccccc2)n1
6.00 | Fc1cccc(Nc2nccc(-c3ccccn3)n2)c1
5.89 | CCN(CC)CCOc1ccc(Nc2nccc(-c3ccco3)n2)cc1
5.77 | COc1ccc(Nc2nccc(-c3cccnc3)n2)cc1
6.30 | CC1CCN(c2ccc(Nc3nccc(-c4cccnc4)n3)cc2)CC1
6.05 | c1ccc(Nc2nccc(-c3ccncc3)n2)cc1
5.23 | Cc1ccc(Nc2nccc(-c3ccccn3)n2)cc1C
6.52 | COc1cccc(Nc2nccc(-c3cccnc3)n2)c1
5.85 | CCc1cccc(Nc2nccc(-c3ccccn3)n2)c1
6.40 | FC(F)(F)c1cc(Nc2nccc(-c3ccncc3)n2)ccc1-n1ccnc1
7.00 | c1cc(Nc2nccc(-c3cccs3)n2)cc(OCCn2ccnc2)c1
6.52 | Cc1cccc(Nc2nccc(-c3cccs3)n2)c1
5.43 | CN(C)c1ccc(Nc2nccc(-c3ccncc3)n2)cc1
5.48 | CN(C)c1ccc(Nc2nccc(-c3ccccn3)n2)cc1

Structure (SMILES) | pIC50
c1ccc(-c2ccnc(Nc3cccc(-n4ccnc4)c3)n2)nc1 | 6.52

species on record: Homo sapiens; test: In vitro inhibition of histamine release from human basophils; H= Compound interfered with the histamine assay; format: functional, organism-based; details: not given; procedure, shortened: as §1

Structure (SMILES) | IC50
CNc1ccc(Nc2nccc(-c3ccncc3)n2)cc1.Cl.Cl | Compound interfered with the histamine assay

species on record: Homo sapiens; test: Tested for in vitro cell leukotriene C4 release inhibition by radioimmunoassay; format: functional, organism-based; details: not given
Procedure, shortened: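 Basophils were incubated with compound and challenged. LTC4 release was measured by radioimmunoassay, with duplicate samples processed per the [3H] LTC4 RIA kit procedure. Histamine release was measured simultaneously on a second portion of the same cells. IC50 is from n = 5.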

Structure (SMILES) | pIC50
c1ccc(-c2ccnc(Nc3cccc(-n4ccnc4)c3)n2)nc1 | 6.69

test system: Mus musculus; test: Tested for in vivo activity in mouse by passive cutaneous anaphylaxis (PCA) test; format: functional; details: read-out: ID50 (the source's name)
Procedure, shortened: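 Mouse passive cutaneous anaphylaxis test with oral dosing of compound. Read at times of […] after dosing. Value expressed as ID50 in mg/kg.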

Structure (SMILES) | ED50 [mg/kg]
c1ccc(-c2ccnc(Nc3cccc(-n4ccnc4)c3)n2)nc1 | 50

test system: not listed separately; test: Tested for toxic concentration in mice; format: ADME, organism-based; details: mouse, in vivo

Structure (SMILES) | LD50 [mg/kg]
c1ccc(-c2ccnc(Nc3cccc(-n4ccnc4)c3)n2)nc1 | 800
